pIC50: −log10 of the molar value. Active and inactive are the calls of the source. No cut-off for these calls is given here.
What was measured:
[1] = Inhibition of cytosolic PLA2
Summary of the method: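 Measured in RBL-2H3 cells stimulated with ionomycin.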

[2] = test system: Gambusia affinis; experiment: Ichthyotoxicity against Gambusia affinis at 0.1 ppm

Structure (SMILES)	Activity [1]	pIC50 [1]	Activity [2]
CC(=O)O[C@@H]1C[C@@H]2[C@@]3(C)CCCC(C)(C)[C@@H]3CC[C@@]2(C)[C@@H]2CC=C3CO[C@@H](O)[C@@H]3[C@@]12C	inactive		inactive
CC(=O)O[C@H]1C[C@@H]2[C@@]3(C)CCCC(C)(C)[C@@H]3CC[C@@]2(C)[C@@H]2CC=C3CO[C@@H](O)[C@@H]3[C@@]12C	inactive		inactive
CC(=O)O[C@H]1C[C@@H]2[C@@]3(C)CCCC(C)(C)[C@@H]3CC[C@@]2(C)[C@@H]2CC=C(C=O)[C@H](C=O)[C@@]12C [SCALARADIAL]		6.22	Active
C[C@@H]1O[C@@H](O)[C@H]2C1=CC[C@H]1[C@]3(C)CC[C@H]4C(C)(C)CCC[C@]4(C)[C@H]3C[C@@H](O)[C@]21C	inactive		inactive

Continued, in another order:

Activity [1]	pIC50 [1]	Structure (SMILES)	Activity [2]
	4.74	CC(=O)OC[C@]12CCCC(C)(C)[C@@H]1CC[C@]1(C)[C@@H]2C[C@@H](O)[C@]2(C)[C@@H](C=O)C(C(C)=O)=CC[C@@H]12	
inactive		CC(=O)OC[C@]12CCCC(C)(C)[C@@H]1CC[C@]1(C)[C@@H]2C[C@@H](O)[C@]2(C)[C@@H]3C(=CC[C@@H]12)[C@H](C)O[C@H]3O	inactive

— ChEMBL document CHEMBL1154569, “Scalarane and homoscalarane compounds from the nudibranchs Glossodoris sedna and Glossodoris dalli: chemical and biological properties” (J Nat Prod, 2000)
